Data taken from ChEMBL document CHEMBL1275391, “Design, synthesis, and preclinical evaluation of new 5,6- (or 6,7-) disubstituted-2-(fluorophenyl)quinolin-4-one derivatives as potent antitumor agents” (J Med Chem, 2010).

How the values were obtained:
MDA-MB-435 = experiment: Growth inhibition of human MDA-MB-435 cells; format: functional
SK-MEL-5 = experiment: Growth inhibition of human SK-MEL-5 cells; format: functional
UGT1A1 = UGT1A1 (Homo sapiens, UniProt P22309); experiment: Inhibition of human UGT1A1 at 10 uM
NCI-H460 [1] = experiment: Growth inhibition of human NCI-H460 cells; format: functional
NCI-H23 = experiment: Growth inhibition of human NCI-H23 cells; format: functional
SNB-19 = experiment: Growth inhibition of human SNB19 cells; format: functional
HCT-116 = experiment: Cytotoxicity against human HCT116 cells after 48 hrs by MTT assay; format: functional, cell-based; settings: HCT-116, 48 h
Method in brief: (§1)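 Cells exposed to a range of compound concentrations for 48 h, washed once with PBS, then incubated with MTT for 2 h. Formazan dissolved in DMSO and absorbance read at 570 nm. IC50 taken as the concentration giving 50% inhibition of proliferation.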

U-251 = experiment: Growth inhibition of human U251 cells; format: functional
HOP-62 = experiment: Growth inhibition of human HOP62 cells; format: functional
TK-10 = experiment: Growth inhibition of human TK10 cells; format: functional
NCI-H322M = experiment: Growth inhibition of human NCI-H322M cells; format: functional
[2] = Growth inhibition of human […] cells; format: functional
[3] = biological target: Insulin-like growth factor 1 receptor (Homo sapiens) (UniProt P08069); experiment: Inhibition of tyrosine phosphorylation of IGF1R in human Hep3B cells assessed as decrease of phosphorylated IGF1R level after 12 hrs by Western blotting; format: cell-based; settings: Hep 3B2
Method in brief: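 Hep3B cells were exposed to a range of concentrations for 12 h at 37 C, with DMSO as vehicle control. They were lysed in Tris-HCl pH 7.9 buffer containing Triton X-100, SDS, NaF, orthovanadate and protease inhibitors, then centrifuged. Lysates were immunoblotted with anti-pY1135/1136-IGF-1R, and IGF-1R β-subunit served as loading control.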

IGROV-1 = experiment: Growth inhibition of human IGROV1 cells; format: functional
EKVX = experiment: Growth inhibition of human EKVX cells; format: functional
[4] = biological target: cGMP-specific 3',5'-cyclic phosphodiesterase (Homo sapiens) (UniProt O76074); experiment: Inhibition of human PDE5 at 10 uM
PC-3 = experiment: Growth inhibition of human PC3 cells; format: functional
NCI-H226 = experiment: Growth inhibition of human NCI-H226 cells; format: functional
786-0 = experiment: Growth inhibition of human 786-0 cells; format: functional
SN12C = experiment: Growth inhibition of human SN12C cells; format: functional
RXF 393 = experiment: Growth inhibition of human RXF393 cells; format: functional
HCC 2998 = experiment: Growth inhibition of human HCC2998 cells; format: functional
ACHN = experiment: Growth inhibition of human ACHN cells; format: functional
NCI-H460 [5] = experiment: Cytotoxicity against human H460 cells after 48 hrs by MTT assay; format: functional, cell-based; settings: NCI-H460, 48 h; method in brief: as §1
NCI/ADR-RES = experiment: Growth inhibition of human NCI/ADR-RES cells; format: functional
UO-31 = experiment: Growth inhibition of human UO31 cells; format: functional
MOLT-4 = experiment: Growth inhibition of human MOLT4 cells; format: functional
A498 = experiment: Growth inhibition of human A498 cells; format: functional
OVCAR-4 = experiment: Growth inhibition of human OVCAR4 cells; format: functional
LOX IMVI = experiment: Growth inhibition of human LOXIMVI cells; format: functional
HCT-15 = experiment: Growth inhibition of human HCT15 cells; format: functional
HOP-92 = experiment: Growth inhibition of human HOP92 cells; format: functional
SNB-75 = experiment: Growth inhibition of human SNB75 cells; format: functional
M14 = experiment: Growth inhibition of human M14 cells; format: functional
MDA-MB-468 = experiment: Growth inhibition of human MDA-MB-468 cells; format: functional
BT-549 = experiment: Growth inhibition of human BT549 cells; format: functional
A549 = experiment: Growth inhibition of human A549 cells; format: functional
OVCAR-5 = experiment: Growth inhibition of human OVCAR5 cells; format: functional
CCRF-CEM = experiment: Growth inhibition of human CCRF-CEM cells; format: functional
[6] = biological target: Tyrosine-protein kinase Yes (Homo sapiens) (UniProt P07947); experiment: Inhibition of human YES1 at 10 uM
[7] = read-out: pLC50 (the source's name) (converted)

Tyrosine-protein kinase Yes (Homo sapiens), sequence (P07947 2-543 limits assumed): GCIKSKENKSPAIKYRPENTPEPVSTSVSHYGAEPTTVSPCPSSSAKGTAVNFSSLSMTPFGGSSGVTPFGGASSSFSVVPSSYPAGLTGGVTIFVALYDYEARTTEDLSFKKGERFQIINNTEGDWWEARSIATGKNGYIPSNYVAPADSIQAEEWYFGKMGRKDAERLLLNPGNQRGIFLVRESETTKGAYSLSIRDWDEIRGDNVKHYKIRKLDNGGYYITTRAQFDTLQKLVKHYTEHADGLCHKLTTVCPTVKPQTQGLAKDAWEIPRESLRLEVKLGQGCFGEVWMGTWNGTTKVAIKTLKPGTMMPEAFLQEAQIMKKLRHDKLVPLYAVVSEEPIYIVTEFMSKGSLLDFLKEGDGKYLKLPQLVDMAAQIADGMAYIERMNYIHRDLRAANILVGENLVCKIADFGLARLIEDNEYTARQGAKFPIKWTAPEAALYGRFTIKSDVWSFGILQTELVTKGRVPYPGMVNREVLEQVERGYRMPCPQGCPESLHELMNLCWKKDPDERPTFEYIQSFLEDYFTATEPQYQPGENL
UGT1A1, sequence (P22309 whole entry): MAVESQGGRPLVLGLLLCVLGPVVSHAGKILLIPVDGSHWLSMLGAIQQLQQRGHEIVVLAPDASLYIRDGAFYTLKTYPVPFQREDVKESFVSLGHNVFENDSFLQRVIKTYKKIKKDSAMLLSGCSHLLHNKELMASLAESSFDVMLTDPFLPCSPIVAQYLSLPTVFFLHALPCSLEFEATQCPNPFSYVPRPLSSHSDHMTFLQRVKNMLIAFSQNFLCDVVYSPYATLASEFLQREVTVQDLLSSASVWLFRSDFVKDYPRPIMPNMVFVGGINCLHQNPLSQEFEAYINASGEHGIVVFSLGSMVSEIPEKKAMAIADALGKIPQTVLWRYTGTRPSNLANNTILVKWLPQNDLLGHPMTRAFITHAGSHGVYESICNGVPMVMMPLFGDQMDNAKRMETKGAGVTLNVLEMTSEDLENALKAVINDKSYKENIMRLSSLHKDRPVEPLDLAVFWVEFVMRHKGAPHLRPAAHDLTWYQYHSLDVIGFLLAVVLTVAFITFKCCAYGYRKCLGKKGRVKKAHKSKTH
Insulin-like growth factor 1 receptor (Homo sapiens), sequence (P08069 31-736 limits assumed): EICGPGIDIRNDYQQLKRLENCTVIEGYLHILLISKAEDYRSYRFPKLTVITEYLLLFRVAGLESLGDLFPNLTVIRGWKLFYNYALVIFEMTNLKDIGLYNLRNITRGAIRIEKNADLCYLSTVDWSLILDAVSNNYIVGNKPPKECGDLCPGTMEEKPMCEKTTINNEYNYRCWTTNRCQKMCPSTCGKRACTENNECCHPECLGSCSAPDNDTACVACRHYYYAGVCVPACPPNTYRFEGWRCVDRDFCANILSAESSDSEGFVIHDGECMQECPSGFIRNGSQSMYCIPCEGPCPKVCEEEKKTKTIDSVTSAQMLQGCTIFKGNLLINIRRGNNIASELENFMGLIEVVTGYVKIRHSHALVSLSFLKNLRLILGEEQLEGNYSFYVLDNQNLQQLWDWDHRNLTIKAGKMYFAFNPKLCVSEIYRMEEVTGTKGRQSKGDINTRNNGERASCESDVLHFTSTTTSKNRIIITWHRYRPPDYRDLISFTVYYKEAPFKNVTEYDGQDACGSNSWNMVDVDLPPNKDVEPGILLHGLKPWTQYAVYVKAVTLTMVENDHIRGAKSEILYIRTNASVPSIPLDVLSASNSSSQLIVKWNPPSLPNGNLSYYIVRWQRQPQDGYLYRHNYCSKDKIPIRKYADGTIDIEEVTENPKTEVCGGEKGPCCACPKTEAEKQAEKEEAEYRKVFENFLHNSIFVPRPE
Insulin-like growth factor 1 receptor (Homo sapiens), sequence (P08069 741-1367 limits assumed): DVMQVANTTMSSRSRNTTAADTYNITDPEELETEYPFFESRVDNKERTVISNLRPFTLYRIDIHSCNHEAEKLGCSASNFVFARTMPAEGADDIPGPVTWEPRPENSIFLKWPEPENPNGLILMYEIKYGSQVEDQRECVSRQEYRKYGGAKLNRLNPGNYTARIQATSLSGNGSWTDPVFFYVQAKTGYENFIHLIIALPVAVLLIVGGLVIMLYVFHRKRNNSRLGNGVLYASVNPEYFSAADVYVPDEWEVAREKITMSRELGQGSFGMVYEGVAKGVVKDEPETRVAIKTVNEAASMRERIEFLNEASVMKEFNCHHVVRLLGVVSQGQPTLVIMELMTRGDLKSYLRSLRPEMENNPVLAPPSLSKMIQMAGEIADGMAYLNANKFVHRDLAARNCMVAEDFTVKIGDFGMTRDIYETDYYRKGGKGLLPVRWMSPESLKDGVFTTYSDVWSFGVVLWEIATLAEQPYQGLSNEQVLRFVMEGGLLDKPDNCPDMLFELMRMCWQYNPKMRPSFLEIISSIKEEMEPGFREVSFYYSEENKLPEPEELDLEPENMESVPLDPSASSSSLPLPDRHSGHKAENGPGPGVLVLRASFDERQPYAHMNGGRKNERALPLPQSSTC

Compound: COc1ccc2[nH]c(-c3cccc(F)c3)cc(=O)c2c1O
- GI50 (MDA-MB-435): < 10 nM
- CC50 (MDA-MB-435; [7]): > 100000 nM
- TGI (MDA-MB-435; read-out: pTGI (converted)): 45.7 nM
- GI50 (SK-MEL-5): 29.5 nM
- CC50 (SK-MEL-5; [7]): 18200 nM
- TGI (SK-MEL-5; read-out: pTGI (converted)): 200 nM
- inhibition at 10 µM (UGT1A1): 86%
- GI50 (NCI-H460 [1]): 33.1 nM
- CC50 (NCI-H460 [1]; [7]): 32400 nM
- TGI (NCI-H460 [1]; read-out: pTGI (converted)): 1050 nM
- GI50 (NCI-H23): 34.7 nM
- CC50 (NCI-H23; [7]): > 100000 nM
- TGI (NCI-H23; read-out: pTGI (converted)): 13800 nM
- GI50 (SNB-19): 28.8 nM
- CC50 (SNB-19; [7]): > 100000 nM
- TGI (SNB-19; read-out: pTGI (converted)): 437 nM
- IC50 (HCT-116): 70 nM
- GI50 (U-251): 42.7 nM
- CC50 (U-251; [7]): 55000 nM
- TGI (U-251; read-out: pTGI (converted)): 14500 nM
- GI50 (HOP-62): 50.1 nM
- CC50 (HOP-62; [7]): 42700 nM
- TGI (HOP-62; read-out: pTGI (converted)): 14500 nM
- GI50 (TK-10): 1780 nM
- CC50 (TK-10; [7]): > 100000 nM
- TGI (TK-10; read-out: pTGI (converted)): 67600 nM
- GI50 (NCI-H322M): 851 nM
- CC50 (NCI-H322M; [7]): > 100000 nM
- TGI (NCI-H322M; read-out: pTGI): > 100000 nM
- GI50 [2]: 33.1 nM
- CC50 [2, 7]: > 100000 nM
- TGI ([2]; read-out: pTGI (converted)): 16200 nM
- inhibition [3]: Dose-dependent effect
- GI50 (IGROV-1): 26.9 nM
- TGI (IGROV-1; read-out: pTGI (converted)): 93.3 nM
- GI50 (EKVX): 45.7 nM
- CC50 (EKVX; [7]): > 100000 nM
- TGI (EKVX; read-out: pTGI): > 100000 nM
- inhibition [4]: 57%
- GI50 (PC-3): 32.4 nM
- CC50 (PC-3; [7]): 70800 nM
- TGI (PC-3; read-out: pTGI (converted)): 15500 nM
- GI50 (NCI-H226): 1820 nM
- CC50 (NCI-H226; [7]): > 100000 nM
- TGI (NCI-H226; read-out: pTGI (converted)): 31600 nM
- GI50 (786-0): 50.1 nM
- CC50 (786-0; [7]): 89100 nM
- TGI (786-0; read-out: pTGI (converted)): 16200 nM
- GI50 (SN12C): 61.7 nM
- CC50 (SN12C; [7]): > 100000 nM
- TGI (SN12C; read-out: pTGI (converted)): 38000 nM
- GI50 (RXF 393): 17.4 nM
- CC50 (RXF 393; [7]): 56200 nM
- TGI (RXF 393; read-out: pTGI (converted)): 45.7 nM
- GI50 (HCC 2998): 32.4 nM
- CC50 (HCC 2998; [7]): 16200 nM
- TGI (HCC 2998; read-out: pTGI (converted)): 66.1 nM
- GI50 (ACHN): 97.7 nM
- CC50 (ACHN; [7]): > 100000 nM
- TGI (ACHN; read-out: pTGI (converted)): 33900 nM
- IC50 (NCI-H460 [5]): 80 nM
- GI50 (NCI/ADR-RES): 20.9 nM
- CC50 (NCI/ADR-RES; [7]): 40700 nM
- TGI (NCI/ADR-RES; read-out: pTGI (converted)): 53.7 nM
- GI50 (UO-31): 51.3 nM
- CC50 (UO-31; [7]): 39800 nM
- TGI (UO-31; read-out: pTGI (converted)): 10200 nM
- GI50 (MOLT-4): 47.9 nM
- CC50 (MOLT-4; [7]): > 100000 nM
- TGI (MOLT-4; read-out: pTGI (converted)): 19100 nM
- GI50 (A498): 24.6 nM
- CC50 (A498; [7]): 41700 nM
- TGI (A498; read-out: pTGI (converted)): 209 nM
- GI50 (OVCAR-4): 43.6 nM
- CC50 (OVCAR-4; [7]): > 100000 nM
- TGI (OVCAR-4; read-out: pTGI (converted)): 9120 nM
- GI50 (LOX IMVI): 91.2 nM
- CC50 (LOX IMVI; [7]): > 100000 nM
- TGI (LOX IMVI; read-out: pTGI (converted)): 57500 nM
- GI50 (HCT-15): 35.5 nM
- CC50 (HCT-15; [7]): > 100000 nM
- TGI (HCT-15; read-out: pTGI (converted)): 14800 nM
- GI50 (HOP-92): 4900 nM
- CC50 (HOP-92; [7]): > 100000 nM
- TGI (HOP-92; read-out: pTGI (converted)): 36300 nM
- GI50 (SNB-75): 15.1 nM
- CC50 (SNB-75; [7]): 44700 nM
- TGI (SNB-75; read-out: pTGI (converted)): 58.9 nM
- GI50 (M14): 19.1 nM
- CC50 (M14; [7]): 70800 nM
- GI50 (MDA-MB-468): 39.8 nM
- CC50 (MDA-MB-468; [7]): 851 nM
- TGI (MDA-MB-468; read-out: pTGI (converted)): 219 nM
- GI50 (BT-549): 145 nM
- CC50 (BT-549; [7]): > 100000 nM
- TGI (BT-549; read-out: pTGI (converted)): 26900 nM
- GI50 (A549): 41.7 nM
- CC50 (A549; [7]): 93300 nM
- TGI (A549; read-out: pTGI (converted)): 14800 nM
- CC50 (OVCAR-5; [7]): 46800 nM
- TGI (OVCAR-5; read-out: pTGI (converted)): 15800 nM
- GI50 (CCRF-CEM): 34.7 nM
- CC50 (CCRF-CEM; [7]): > 100000 nM
- TGI (CCRF-CEM; read-out: pTGI): > 100000 nM
- inhibition [6]: 68%
